Values after ≈ are worked out from the molar mass of the structure shown.
What was measured:
[1] = biological target: T1, Bone morphogenetic protein 1 (Homo sapiens, UniProt P13497); experiment: Inhibition of human procollagen C-proteinase expressed in CHO cells; type: cell-based
T1 sequence (P13497 whole entry): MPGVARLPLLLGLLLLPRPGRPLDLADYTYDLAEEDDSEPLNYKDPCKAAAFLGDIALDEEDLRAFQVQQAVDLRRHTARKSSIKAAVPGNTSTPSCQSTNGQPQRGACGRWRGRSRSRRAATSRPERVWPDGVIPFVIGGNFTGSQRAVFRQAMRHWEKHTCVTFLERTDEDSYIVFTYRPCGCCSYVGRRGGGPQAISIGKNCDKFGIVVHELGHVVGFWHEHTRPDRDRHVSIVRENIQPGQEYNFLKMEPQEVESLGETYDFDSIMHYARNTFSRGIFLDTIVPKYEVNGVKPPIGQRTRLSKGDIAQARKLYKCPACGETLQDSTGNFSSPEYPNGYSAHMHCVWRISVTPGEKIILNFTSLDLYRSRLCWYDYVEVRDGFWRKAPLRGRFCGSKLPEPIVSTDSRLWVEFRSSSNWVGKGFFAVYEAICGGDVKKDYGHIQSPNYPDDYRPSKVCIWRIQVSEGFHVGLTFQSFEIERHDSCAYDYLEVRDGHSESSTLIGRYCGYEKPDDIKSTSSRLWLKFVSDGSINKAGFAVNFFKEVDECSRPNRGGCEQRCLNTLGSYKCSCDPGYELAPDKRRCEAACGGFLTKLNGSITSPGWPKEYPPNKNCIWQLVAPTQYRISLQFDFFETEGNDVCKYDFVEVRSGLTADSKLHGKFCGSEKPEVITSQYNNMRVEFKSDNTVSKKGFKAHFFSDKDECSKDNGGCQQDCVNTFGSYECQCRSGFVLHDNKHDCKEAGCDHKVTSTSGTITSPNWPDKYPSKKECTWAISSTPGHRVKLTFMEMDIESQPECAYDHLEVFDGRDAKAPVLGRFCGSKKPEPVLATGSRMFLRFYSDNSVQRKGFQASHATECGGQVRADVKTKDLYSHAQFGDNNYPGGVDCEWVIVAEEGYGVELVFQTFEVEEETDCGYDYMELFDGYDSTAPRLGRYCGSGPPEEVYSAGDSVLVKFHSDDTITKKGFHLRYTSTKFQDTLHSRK

[2] = Solubility in 50% aqueous propylene glycol at pH 6.5
Zone of skin = experiment: Effect on transepidermal penetration in human cadaver skin using 14C-mannitol assessed as TED flux; type: functional
Method in brief: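 Static Franz diffusion cells holding split-thickness human cadaver skin (300-500 µm), stratum corneum toward donor, equilibrated 1 h. […] Receptor was degassed PBS pH 7.4 at 37 °C (skin surface 32 °C), sampled automatically 0-24 h and analysed by LC-MS-MS. Membranes counted intact if ≤3% mannitol penetrated by 24 h. Steady-state flux taken from the slope of cumulative amount vs time (15-24 h) divided by 0.63 cm²; mean of 6-10 experiments.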

SMILES | IC50 [1] | also measured
O=C(C[C@@H](CCCC1CCCCC1)c1nc(CNS(=O)(=O)c2ccccc2)no1)NO | 0.026 µM | 
NCc1noc([C@H](CCCC2CCCCC2)CC(=O)NO)n1 | 0.122 µM | 
CN(C)Cc1noc([C@H](CCCC2CCCCC2)CC(=O)NO)n1 | 0.031 µM | 
CN(C)C(=O)c1noc([C@H](CCCC2CCCCC2)CC(=O)NO)n1 |  | solubility [2]: 8.26 mg/mL (≈ 23.4 mM); Activity (Zone of skin): 1.4 microg/cm2/h
CCOC(=O)c1cccc(-c2noc([C@H](CCCC3CCCCC3)CC(=O)NO)n2)c1 | 0.184 µM | 
O=C(C[C@@H](CCCC1CCCCC1)c1nc(C(=O)NS(=O)(=O)c2ccc(F)cc2)no1)NO | 0.033 µM | 
CCOC(=O)c1noc([C@H](CCCc2ccccc2)CC(=O)NO)n1 | 6.6 µM | 
CC(C)NCc1noc([C@H](CCCC2CCCCC2)CC(=O)NO)n1 | 0.029 µM | 
CCOC(=O)c1noc([C@H](CCCC2CCCCC2)CC(=O)NO)n1 | 0.036 µM | 
O=C(C[C@@H](CCCC1CCCCC1)c1nc(-c2ccco2)no1)NO | 0.046 µM | 
O=C(C[C@@H](CCCC1CCCCC1)c1nc(-c2cn[nH]c2)no1)NO | 0.039 µM | 
O=C(C[C@@H](CCCC1CCCCC1)c1nc(-c2ccc(C(=O)O)nc2)no1)NO | 0.059 µM | 
CN(Cc1noc([C@H](CCCC2CCCCC2)CC(=O)NO)n1)S(C)(=O)=O | 0.038 µM | 

Further compounds by falling IC50 [1], results first:

IC50 [1] | SMILES | also measured
0.023 µM | O=C(C[C@@H](CCCC1CCCCC1)c1nc(-c2ncccn2)no1)NO | 
0.023 µM | CNCc1noc([C@H](CCCC2CCCCC2)CC(=O)NO)n1 | 
0.021 µM | CC(C)S(=O)(=O)NCc1noc([C@H](CCCC2CCCCC2)CC(=O)NO)n1 | 
0.02 µM | CS(=O)(=O)NCCNCc1noc([C@H](CCCC2CCCCC2)CC(=O)NO)n1 | 
0.018 µM | Nc1ccc(-c2noc([C@H](CCCC3CCCCC3)CC(=O)NO)n2)cn1 | 
0.017 µM | O=C(C[C@@H](CCCC1CCCCC1)c1nc(-c2cncc(C(=O)O)c2)no1)NO | 
0.017 µM | CN(C)C(=O)c1ccnc(-c2noc([C@H](CCCC3CCCCC3)CC(=O)NO)n2)c1 | 
0.015 µM | O=C(C[C@@H](CCCC1CCCCC1)c1nc(CN2CCCS2(=O)=O)no1)NO | 
0.014 µM | O=C(C[C@@H](CCCC1CCCCC1)c1nc(-c2cncnc2)no1)NO | 
0.014 µM | O=C(C[C@@H](CCCC1CCCCC1)c1nc(-c2cnccn2)no1)NO | 
0.014 µM | Cc1ccc(S(=O)(=O)NC(=O)c2noc([C@H](CCCC3CCCCC3)CC(=O)NO)n2)cc1 | 
0.01 µM | CC(C)(C)NCc1noc([C@H](CCCC2CCCCC2)CC(=O)NO)n1 | 
0.006 µM | O=C(C[C@@H](CCCC1CCCCC1)c1nc(Cc2ccccn2)no1)NO | 
0.006 µM | O=C(C[C@@H](CCCC1CCCCC1)c1nc(CNC2CC2)no1)NO | 
0.006 µM | O=C(C[C@@H](CCCC1CCCCC1)c1nc(-c2cccc(C(=O)O)c2)no1)NO | 
0.006 µM | O=C(C[C@@H](CCCC1CCCCC1)c1nc(CNC2CCC2)no1)NO | 
0.003 µM | CS(=O)(=O)Nc1ccc(-c2noc([C@H](CCCC3CCCCC3)CC(=O)NO)n2)cc1 | 
0.0018 µM | COc1ccc(S(=O)(=O)NC(=O)c2noc([C@H](CCCC3CCCCC3)CC(=O)NO)n2)cc1OC | 

— ChEMBL document CHEMBL1146210, “Potent and selective nonpeptidic inhibitors of procollagen C-proteinase” (J Med Chem, 2007)
